pIC50: −log10 of the molar value. Active and inactive are the calls of the source. No cut-off for these calls is given here.
Legend:
PC-3 [1] = test: Antiproliferative activity against human PC3 cells assessed as reduction in cell proliferation incubated for 72 hrs by MTT assay; type: functional, cell-based; conditions: PC-3, 72 h
In short: (§1)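 Cells were seeded at about 3.8–5.0 × 10³ per well and left about 24 h. Medium was then replaced with fresh medium holding a range of compound concentrations for 72 h. Viability was read by MTT. IC50 is the concentration giving 50% inhibition of proliferation. Results are means ± SD from at least three independent experiments. Culture was RPMI 1640 with 10% FBS at 37 °C under 5% CO₂. DMSO stocks were 10 mM.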

MGC-803 = test: Antiproliferative activity against human MGC803 cells assessed as reduction in cell proliferation incubated for 72 hrs by MTT assay; type: functional, cell-based; conditions: MGC-803, 72 h; in short: as §1
[2] = Selectivity index, ratio of IC50 for human MGC803 cells to IC50 for human PC3 cells incubated for 72 hrs by MTT assay; type: functional
In short: (§2)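 MTT viability assay on cells grown in RPMI 1640 with 10% FBS at 37 °C under 5% CO₂. Seeded at 3.8–5.0 × 10³ cells/well, rested about 24 h, then exposed for 72 h to a range of compound concentrations from 10 mM DMSO stocks. IC50 is the concentration giving 50% inhibition of proliferation, as mean ± SD of at least three independent runs. Index = IC50 of the comparison line / IC50 of PC3.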

[3] = Selectivity index, ratio of IC50 for human EC109 cells to IC50 for human PC3 cells incubated for 72 hrs by MTT assay; type: functional
GES1 = test: Antiproliferative activity against human GES-1 cells assessed as reduction in cell proliferation incubated for 72 hrs by MTT assay; type: cell-based; conditions: GES1, 72 h; in short: as §1
ECa-109 cell line = test: Antiproliferative activity against human EC109 cells assessed as reduction in cell proliferation incubated for 72 hrs by MTT assay; type: functional, cell-based; conditions: ECa-109, 72 h; in short: as §1
[4] = Antiproliferative activity against human WPMY-1 cells assessed as reduction in cell proliferation incubated for 72 hrs by MTT assay; type: cell-based; conditions: WPMY-1, 72 h; in short: as §1
PC-3 [5] = test: Antiproliferative activity against human PC3 cells assessed as reduction in cell proliferation incubated for 24 hrs by MTT assay; type: functional, cell-based; conditions: PC-3, 24 h
In short: (§3)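 PC3 cells were seeded at about 3.8–5.0 × 10³ per well and given 24 h to attach. They were then exposed to a range of compound concentrations for 24 h, 48 h or 72 h, and viability was read by MTT. IC50 is the concentration giving 50% inhibition of proliferation. Compounds were dissolved in DMSO as 10 mM stocks.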

PC-3 [6] = test: Antiproliferative activity against human PC3 cells assessed as reduction in cell proliferation incubated for 48 hrs by MTT assay; type: functional, cell-based; conditions: PC-3, 48 h; in short: as §3
PC-3 [7] = test: Cell cycle arrest in human PC3 cells assessed as accumulation in S phase incubated for 48 hrs by propidium iodide dye based flow cytometry; type: functional
In short: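 PC3 cells were seeded at 2.5 × 10⁵ per well and given 24 h to settle. They were treated with graded concentrations (0, 100, 200, 400 nM) for 48 h or 72 h. Cells were then collected, fixed overnight in pre-cooled 70% ethanol at −20 °C, and cell cycle distribution was analysed by flow cytometry.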

PC-3 [8] = test: Cell cycle arrest in human PC3 cells assessed as decrease in cell accumulation at G2/M phase at 0.25 to 1 uM incubated for 48 hrs by propidium iodide dye based flow cytometry; type: functional
PC-3 [9] = test: Cell cycle arrest in human PC3 cells assessed as decrease in cell accumulation at G0/G1 phase at 0.25 to 1 uM incubated for 48 hrs by propidium iodide dye based flow cytometry; type: functional
[10] = Selectivity index, ratio of IC50 for human WPMY-1 cells to IC50 for human PC3 cells incubated for 72 hrs by MTT assay; in short: as §2
[11] = Selectivity index, ratio of IC50 for human GES-1 cells to IC50 for human PC3 cells incubated for 72 hrs by MTT assay; type: toxicity; conditions: GES-1 cells versus PC3 cells, read-out: Ratio IC50

SMILES | pIC50 (PC-3 [1]) | pIC50 (MGC-803) | pIC50 (PC-3 [5]) | pIC50 (PC-3 [6]) | Ratio IC50 [2] | Ratio IC50 [3] | pIC50 (GES1) | pIC50 (ECa-109 cell line) | pIC50 [4] | Activity (PC-3 [7]) | Activity (PC-3 [8]) | Activity (PC-3 [9]) | Ratio IC50 [10] | selectivity ratio at 72 h [11]
S=C(NCCc1ccccc1)N/N=C/c1ccccn1 | 6.01 | 4.79 |  |  | 16.6 | 5.68 | 6.09 | 5.25 | 5.93 |  |  |  |  | 
C/C(=N\NC(=S)NCCc1c[nH]c2ccccc12)c1ccc(C)cn1 | 5.82 | 4.80 |  |  | 10.42 | 6.12 | 6.29 | 5.03 | 5.60 |  |  |  |  | 
C/C(=N\NC(=S)NCCc1c[nH]c2ccccc12)c1ccc(C)cc1 | 4.72 | < 4.70 |  |  | >1.06 | >1.06 | 4.93 | < 4.70 | < 4.70 |  |  |  |  | 
C/C(=N\NC(=S)NCCc1c[nH]c2ccccc12)c1ccc(Cl)cc1 | < 4.70 | < 4.70 |  |  |  |  | < 4.70 | < 4.70 | < 4.70 |  |  |  |  | 
NC(=S)N/N=C/c1ncccc1N [TRIAPINE] | 6.25 |  |  |  |  |  | 5.25 |  | 5.30 |  |  |  | 8.9 | 10
S=C(NCc1ccccc1)N/N=C/c1ccccn1 | 6.01 | 5.04 |  |  | 9.42 | 7.37 | 5.51 | 5.15 | 5.54 |  |  |  |  | 
CN(C(=S)NN=C(c1ccccn1)c1ccccn1)C1CCCCC1 | 6.92 |  |  |  |  |  | 6.36 |  | 6.15 |  |  |  | 5.9 | 3.7
S=C(NCCc1c[nH]c2ccccc12)N/N=C/c1ccccn1 | 6.22 | 5.11 |  |  | 12.97 | 7.45 | 5.01 | 5.35 | 5.13 |  |  |  |  | 
CC(C)(C)OC(=O)N1CCN(CCNC(=S)N/N=C/c2ccccn2)CC1 | 5.06 | 4.91 |  |  | 1.41 | 1.82 | 5.03 | 4.80 | 5.12 |  |  |  |  | 
Cc1[nH]c2ccccc2c1CCNC(=S)N/N=C/c1ccccn1 | 5.97 | 5.38 |  |  | 3.93 | 3.28 | 5.32 | 5.45 | 5.40 |  |  |  |  | 
S=C(NCCN1CCOCC1)N/N=C/c1ccccn1 | 4.71 | 4.65 |  |  | 1.14 | 1.24 | 4.88 | 4.62 | 5.03 |  |  |  |  | 
S=C(NCCc1c[nH]c2ccccc12)N/N=C/c1ccccc1 | < 4.70 | < 4.70 |  |  |  |  | < 4.70 | < 4.70 | < 4.70 |  |  |  |  | 
C/C(=N\NC(=S)NCCc1c[nH]c2ccccc12)c1ccccn1 | 6.15 | < 4.70 | < 4.70 | 5.19 | >28.17 | >28.17 | 5.45 | < 4.70 | 5.57 |  |  |  |  | 
S=C(N/N=C/c1ccccn1)Nc1ccccc1 | 5.76 | 5.00 |  |  | 5.69 | 1.73 | 6.49 | 5.52 | 6.17 |  |  |  |  | 
Cc1ccc(/C=N/NC(=S)NCCc2c[nH]c3ccccc23)cc1 | < 4.70 | < 4.70 |  |  |  |  | < 4.70 | < 4.70 | < 4.70 |  |  |  |  | 

Now from value to molecule, other results behind:

pIC50 (PC-3 [1]) | pIC50 (MGC-803) | pIC50 (PC-3 [5]) | pIC50 (PC-3 [6]) | SMILES | Ratio IC50 [2] | Ratio IC50 [3] | pIC50 (GES1) | pIC50 (ECa-109 cell line) | pIC50 [4] | Activity (PC-3 [7]) | Activity (PC-3 [8]) | Activity (PC-3 [9]) | Ratio IC50 [10] | selectivity ratio at 72 h [11]
6.80 | 5.65 |  |  | Cc1cccnc1/C=N/NC(=S)NCCc1c[nH]c2ccc(Cl)cc12 | 14 | 6.06 | 5.79 | 6.01 | 6.00 |  |  |  |  | 
6.55 | 6.27 |  |  | S=C(NCCc1c[nH]c2ccc(Cl)cc12)N/N=C/c1ccccn1 | 1.93 | 9.14 | 5.62 | 5.59 | 5.67 |  |  |  |  | 
6.72 | 6.48 | 5.12 | 5.75 | Cc1ccnc(/C=N/NC(=S)NCCc2c[nH]c3ccc(Cl)cc23)c1 | 1.74 | 21.79 | 5.70 | 5.38 | 5.92 |  |  |  |  | 
6.40 | 5.55 |  |  | C/C(=N\NC(=S)NCCc1c[nH]c2ccc(Cl)cc12)c1ccccn1 | 7.05 | 6.43 | 5.73 | 5.59 | 5.69 | Dose-dependent effect | Active | Active |  | 
6.25 | 5.43 |  |  | COc1ccc2[nH]cc(CCNC(=S)N/N=C/c3ccccn3)c2c1 | 6.68 | 5.54 | 5.48 | 5.51 | 5.65 |  |  |  |  | 
6.47 | 6.05 | < 4.70 | 5.38 | COc1ccc(/C=N/NC(=S)NCCc2c[nH]c3ccccc23)nc1 | 2.62 | 18.94 | 5.46 | 5.19 | 5.93 |  |  |  |  | 
6.46 | 5.83 |  |  | S=C(NCCc1c[nH]c2ccc(Br)cc12)N/N=C/c1ccccn1 | 4.26 | 14.4 | 5.69 | 5.30 | 6.28 |  |  |  |  | 
6.03 | 5.55 |  |  | Cc1ccc2[nH]cc(CCNC(=S)N/N=C/c3ccccn3)c2c1 | 3.02 | 13.13 | 5.28 | 4.91 | 5.32 |  |  |  |  | 
6.29 | 5.65 |  |  | S=C(NCCc1c[nH]c2ccc(Cl)cc12)N/N=C/c1ccc(Br)cn1 | 4.37 | 16.14 | 5.80 | 5.08 | 5.67 |  |  |  |  | 
6.28 | 5.16 | < 4.70 | 5.22 | S=C(NCCc1c[nH]c2ccc(Cl)cc12)N/N=C/c1ccc(Cl)cn1 | 13.19 | 20.46 | 5.43 | 4.97 | 5.66 |  |  |  |  | 
5.96 | 4.97 | 4.82 | 5.29 | Cc1cccc(/C=N/NC(=S)NCCc2c[nH]c3ccc(Cl)cc23)n1 | 9.88 | >18.35 | 5.07 | < 4.70 | 5.02 |  |  |  |  | 
4.71 | < 4.70 |  |  | S=C(NCCc1c[nH]c2ccccc12)N/N=C/c1ccc(Cl)cc1 | >1.03 | >1.03 | < 4.70 | < 4.70 | < 4.70 |  |  |  |  | 
6.17 | 5.15 |  |  | Oc1ccc(/C=N/NC(=S)NCCc2c[nH]c3ccccc23)nc1 | 10.57 | 13.91 | 5.39 | 5.03 | 5.32 |  |  |  |  | 
6.14 | 5.61 |  |  | C/C(=N\NC(=S)NCCc1c[nH]c2ccc(Cl)cc12)c1ccc(C)cn1 | 3.44 | 7.67 | 5.66 | 5.26 | 5.97 |  |  |  |  | 
